The full list was thinned out, with hits kept by preference.
ROMK primary: modulates human ROMK potassium channel activity | AID 1918 | 2% of 130,000 active | P48048 | Tet-inducible ROMK, thallium flux fluorescence; actives lie on both sides | B-score at 10 µM;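 active = signal ratio slope over the read window, or its plate-corrected B-score, at least 3 SD from the plate mean, either direction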;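 note: B-score of the F/F0 ratio slope over 7 to 12 s after thallium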
Target sequence (P48048 whole entry, looked up): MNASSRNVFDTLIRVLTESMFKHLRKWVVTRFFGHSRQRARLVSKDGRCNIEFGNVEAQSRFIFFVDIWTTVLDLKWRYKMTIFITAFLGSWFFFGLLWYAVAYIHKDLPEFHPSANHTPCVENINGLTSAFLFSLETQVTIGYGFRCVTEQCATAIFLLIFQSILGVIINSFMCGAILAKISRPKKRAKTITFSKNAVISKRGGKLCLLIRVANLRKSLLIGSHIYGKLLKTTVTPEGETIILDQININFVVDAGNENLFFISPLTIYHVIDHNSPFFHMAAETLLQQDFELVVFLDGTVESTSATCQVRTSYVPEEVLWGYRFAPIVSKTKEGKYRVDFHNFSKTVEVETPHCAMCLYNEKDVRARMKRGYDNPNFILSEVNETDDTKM
Pf gametocyte: kills late stage P. falciparum gametocytes; inhibition, % at 10.9 µM; 0.065% of 150,000 active; P. falciparum stage V gametocytes, ATP luminescence, 24 h; AID 743093;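 active = inhibition above the mean plus 3 SD of compounds within the control limits, set per campaign, cut at about 38% in these data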;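 note: 0% = DMSO wells and 100% = medium only without gametocytes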
Calb biofilm kill: mixture kills Candida albicans biofilm cells | C. albicans biofilm persisters + clotrimazole, fluorescence viability; primary screen in compound mixtures of four per well | inhibition, % at 7.6 µM | 0.02% of 120,000 active | AID 1242;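 active = inhibition above 30.3% in the primary screen of four-compound pools, then above 30% when the compound was retested; inconclusive = passed the primary limit but could not be retested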;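 note: compounds exposed to preformed 24 h biofilms for 48 h; 0% = untreated biofilm control and 100% = clotrimazole plus chlorhexidine kill blank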
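Test system: C. albicans CAF4-2 wild-type biofilms; buffer or medium: RPMI/MOPS medium, pH 7.0; schedule: 24 h biofilm formation, then 48 h compound exposure, 37 °C; detection: Alamar Blue fluorescence; measure: percent inhibition of biofilm viability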
ROMK hit retest: confirmation of human ROMK potassium channel modulators; ROMK thallium flux, fluorescence ratio; hits give low values; 54% of 3,000 active; normalized thallium flux (F/F0 slope) at 10 µM; shares compounds with ROMK primary; AID 1917;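 active = Flux at 10 µM at least 3 SD below or above vehicle control mean in one or both replicates; inconclusive = no clear call, values can overlap the other calls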
Starred values were filed as active, the others as inactive; ? = inconclusive; . = no result given.

SMILES	ROMK primary	Pf gametocyte	Calb biofilm kill	ROMK hit retest
COC(=O)C1=C(c2ccc(C(C)=O)cc2)C[C@@H]2CC[C@H]1N2C(=O)NCc1ccco1	.	-6.2	.	.
N/C(=N/[N+](=O)[O-])N1CCN(C(=O)c2ccc(Cl)cc2)CC1	-0.122	4.8	-2.8	.
C=CCN1C(=O)NC(=O)/C(=C/c2cc3c4c(c2)CCCN4CCC3)C1=O	-4.35*	14.9	12.3	0.0559*
CN1CCN(Cc2cc(C(C)(C)C)c(O)c(C(C)(C)C)c2)CC1	-0.287	.	.	.
COc1ccccc1OP(=O)(Nc1cccnc1)Oc1ccccc1OC	.	-39.2	6.1	0.062*
CCNC(=O)NNC(=O)C1CC(c2cccnc2)=NO1 (stereo not given)	0.0024	.	14.4	.
CCn1c(O)c(C=Nc2ccc(N3CCOCC3)c(Br)c2)c(=O)n(CC)c1=S	-5.3*	-6.0	.	0.0789
CCCOc1ccccc1C1SCC(=O)Nc2c1c(=O)[nH]n2C(C)CCC (stereo not given)	.	0.8	.	.
CCN(CC)c1ccc(/C=C2\C(=O)NC(=S)N(C)C2=O)o1	-6.35*	10.7	22.4	0.0283*
CCN(CC)c1ccc(N=Cc2c(O)n(-c3ccccc3C)c(=O)[nH]c2=O)cc1	1.12	.	.	.
Cc1cc(OC(=O)N(C)C)nc(SCc2c(Cl)cccc2Cl)n1	.	26.8	15.4	.
CCn1c(O)c(C=NCCN2CCOCC2)c(=O)n(CC)c1=S	.	-12.7	15.9	.
CCN(CC)P(=O)(NC(=O)c1cccn1C)N(CC)CC	0.821	.	-1.3	.
CCOc1ccccc1-n1c(O)c(C=Nc2ccc(N(CC)CC)cc2)c(=O)[nH]c1=O	2.66*	.	.	0.0798
CC(C)C/C(=N/O)c1cn(C)c2ccccc12	-0.969	14.5	9.3	.
CCCCC1(CCCC)C(=O)NC(=Nc2cccc(C)c2)NC1=O	.	.	.	0.052*
CCN(CC)c1ccc(N=Cc2c(O)n(-c3ccccc3)c(=O)[nH]c2=O)cc1	-0.28	-12.3	24.7	.
C=CCn1c(O)c(C(CC)=NCc2ccco2)c(=O)[nH]c1=O	.	6.1	28.3	.
CC(NCc1ccc(Cl)c(Cl)c1)C(O)c1ccccc1 (stereo not given)	-2.55	.	.	.
COC(=O)C1=Nc2ccccc2/C1=C\c1c(O)n(-c2ccc(Br)cc2)c(=O)[nH]c1=O	0.678	.	14.7	.
COc1ccccc1-n1c(Cc2ccccc2)nc2ccccc2c1=O	-0.25	12.9	26.6	.
CC(C)(C)NC(=O)C1CC2CCCCC2CN1 (stereo not given)	-0.0264	-6.2	2.8	.
Cc1ccc2c(c1)C(c1ccccc1)=NCC(=O)N2C	.	5.9	.	.
CCOC(=O)c1c(C)n(C(C)C)c2ccc(OC(=O)c3ccc(N4C(=O)CCC4=O)cc3)cc12	.	2.9	18.4	.
Cc1ccc(/C=C2\C(=O)NC(=S)N(c3ccc(F)cc3)C2=O)o1	.	1.1	.	.
SMILES	ROMK primary	Pf gametocyte	Calb biofilm kill	ROMK hit retest
C=CCn1c(O)c(C(C)=NCCN2CCN(C(=S)NC)CC2)c(=O)[nH]c1=O	.	8.2	29.8	.
CCCCCCOc1ccc(CN2CCN(CC)CC2)cc1	-3.95*	.	.	0.0597*
c1ccc2c(CN3CCCCCCC3)c[nH]c2c1	.	20.1	.	.
CCCC(C)n1[nH]c(=O)c2c1NC(=O)CSC2c1ccc(OC)cc1 (stereo not given)	2.27*	.	.	?
COc1ccc(CN2CCNCC2)cc1	.	-5.2	.	.
CCn1c(O)c(C=Nc2ccc(N3CCOCC3)cc2)c(=O)n(CC)c1=S	-6.62*	19.0	.	0.0446*
COc1cccc(C2(O)CCN(Cc3ccncc3)CC2)c1	-0.64	.	19.6	.
CCN(CC)c1ccc(N=Cc2c(O)n(Cc3ccccc3)c(=O)[nH]c2=O)cc1	-8.27*	-14.2	15.1	0.0485*
CCN1CCN(c2ccc(N)c(C)c2)CC1	0.0239	2.7	4.3	.
COc1cccc(NP(=O)(Oc2ccc(Cl)cc2)Oc2ccc(Cl)cc2)c1	1.29	8.0	-13.3	.
CCCC1(CCC)C(=O)NC(=NCc2ccccc2)NC1=O	-1.22	.	.	.
COc1cc2c(cc1OC)[C@@H]1C(=O)c3ccc4c(c3O[C@@H]1CO2)C[C@H](C(C)C)O4	.	19.2	-11.5	0.0639*
C=CCN1C(=O)NC(=O)/C(=C/c2cnc(SC)nc2)C1=O	.	-26.3	.	.
CCOc1cc(CNC(C)C(O)c2ccccc2)cc(Cl)c1OCC (stereo not given)	-2.79*	.	8.9	0.0586*
COC(=O)C1C(O)C(C)C(O)C(C)/C=C\C=C(/C)C(=O)Nc2c(C)c(OC(C)=O)c3c(c2O)C(=O)C(C)=C2OCOC(=C23)/C(C)=C/C(C)(O)C(O)C(C)C1O (stereo not given)	.	.	-0.2	.
O=c1[nH]c(=O)n(-c2ccccc2)c(O)c1/C=C1/C(c2ccccc2)=Nc2ccccc21	-5.41*	-20.6	13.1	0.0546*
CCOC(=O)C1=C(N)OC2=C(C(=O)CCC2)C12C(=O)N1c3c(ccc(C)c32)C(C)=CC1(C)C (stereo not given)	-5.89*	.	.	0.0587*
CC(C)(C)C(=O)Cn1c(NCCCl)nc2ccccc21	.	22.8	1.6	.
CC(C)(C)c1cc([N+](=O)[O-])cc(C(C)(C)C)c1O	.	1.3	16.5	0.0813
CCn1c(O)c(/C=N/N2CCOCC2)c(=O)n(CC)c1=S	.	-10.5	8.9	.
C1=C(c2c[nH]c3ccccc23)CCN(Cc2ccccc2)C1	-3.71*	-2.2	11.4	0.0496*
CC(C)Oc1ccc(C2(C#N)CC[N+](C)(C)CC2)cc1	0.22	19.0	10.2	.
Oc1ccccc1-[n+]1c(-c2ccccc2)cc(-c2ccccc2)c(O)c1-c1ccccc1	.	5.8	.	.
COc1cc2c(cc1OC)[C@H]1C(=O)c3ccc4c(c3O[C@H]1CO2)C[C@@H](C(C)(C)O)O4	.	-17.6	.	.
CS(=O)(=O)N1CCN(C(=N)N[N+](=O)[O-])CC1	-2.64*	.	1.6	0.0806
CCOC(=O)C1=C(N)OC(C)=C(C(=O)OCCOC)C12C(=O)Nc1ccccc12 (stereo not given)	0.38	.	.	.
